Laboratory results taken from ChEMBL document CHEMBL2177045, “Chemical subtleties in small-molecule modulation of peptide receptor function: the case of CXCR3 biaryl-type ligands” (J Med Chem, 2012).
Activity calls are given as the source filed them. The rule behind the calls is not given here.

How the values were obtained:
[1] = target: T1, C-X-C chemokine receptor type 3 (Homo sapiens) (UniProt P49682); test: Agonist activity at CXCR3 expressed in HEK293 cells in presence of CXCR3 antagonist (R)-N-(1-(3-(4-ethoxyphenyl)-4-oxo-3,4-dihydropyrido[2,3-d]pyrimidin-2-yl)ethyl)-2-(4-fluoro-3-(trifluoromethyl)phenyl)-N-(pyridin-3-ylmethyl)acetamide by [35S]GTPgamma binding assay; assay type: functional, cell-based
T1 sequence (whole entry): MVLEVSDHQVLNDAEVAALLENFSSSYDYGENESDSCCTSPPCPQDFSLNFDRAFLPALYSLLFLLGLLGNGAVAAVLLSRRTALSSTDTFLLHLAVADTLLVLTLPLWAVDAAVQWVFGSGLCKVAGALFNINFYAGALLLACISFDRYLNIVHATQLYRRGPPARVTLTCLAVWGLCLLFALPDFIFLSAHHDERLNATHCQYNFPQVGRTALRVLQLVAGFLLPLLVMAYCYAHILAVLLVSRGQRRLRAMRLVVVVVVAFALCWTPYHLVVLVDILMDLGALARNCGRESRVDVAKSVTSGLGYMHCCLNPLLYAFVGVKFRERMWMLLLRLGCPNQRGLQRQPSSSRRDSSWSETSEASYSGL
How it was run: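 [35S]GTPγS incorporation on membranes (5 μg/well) of HEK293 cells stably expressing CXCR3. Buffer 50 mM HEPES, 10 mM MgCl2, 100 mM NaCl, pH 7.2, 3 μM GDP, 300 pM [35S]GTPγS, 1 h at room temperature. In antagonist mode, antagonist added 30 min before [35S]GTPγS. Read by filtration and counting.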

[2] = target: T2, C-X-C chemokine receptor type 3 (Homo sapiens, UniProt P49682); test: Displacement of [125I]CXCL10 from CXCR3 expressed in HEK293 cells; assay type: cell-based
T2 sequence (P49682 whole entry): T1 sequence (whole entry)
How it was run: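 Competition binding against [125I]CXCL10 using membranes from HEK293 cells stably expressing CXCR3. Affinities reported as pKi; mean ± SEM of at least three independent experiments.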

[3] = target: T1, C-X-C chemokine receptor type 3 (Homo sapiens); test: Agonist activity at CXCR3 expressed in HEK293 cells by [35S]GTPgamma binding assay relative to CXCL11; assay type: functional, cell-based
How it was run: (§1)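 Membranes (5 μg/well) from HEK293 cells stably expressing CXCR3, incubated with CXCL11 or ligands. Buffer 50 mM HEPES, 10 mM MgCl2, 100 mM NaCl, pH 7.2, with 3 μM GDP and 300 pM [35S]GTPγS, 1 h at room temperature. Filtered on GF/B, incorporated label counted. Response normalized to CXCL11 (α = 1) to give relative efficacy; mean ± SEM of ≥3 independent experiments.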

[4] = target: T2, C-X-C chemokine receptor type 3; test: Agonist activity at CXCR3 expressed in HEK293 cells by [35S]GTPgamma binding assay; assay type: functional, cell-based; how it was run: as §1
[5] = target: T1, C-X-C chemokine receptor type 3 (Homo sapiens); test: Agonist activity at CXCR3 expressed in HEK293 cells by CRE-luciferase reporter gene assay; assay type: functional, cell-based
How it was run: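 HEK293 cells stably expressing CXCR3, transfected with a CRE-luciferase reporter plasmid. Medium swapped for serum-free medium with 0.05% BSA plus ligands for 5 h. Then replaced by luciferin substrate solution (Tris-phosphate pH 7.8, glycerol, Triton X-100, DTT, MgCl2, 825 μM ATP, beetle luciferin) and luminescence read.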

Activity [1] | Ki [2] [nM] | Ratio [3] | EC50 [4] [nM] | Activity [5] | Compound
inactive | 63.1 | 0.99 | 1000 | Active | CC1(C)[C@H]2CC=C(C[N+](C)(C)Cc3ccc(-c4ccccc4I)cc3)[C@@H]1C2
 | 501 | 0.2 | 1260 |  | CC1(C)[C@H]2CC=C(C[N+](C)(C)Cc3ccc(-c4ccccc4F)cc3)[C@@H]1C2
 | 158 | 0.36 | 12600 |  | COc1ccccc1-c1ccc(C[N+](C)(C)CC2=CC[C@H]3C[C@@H]2C3(C)C)cc1
 | 63.1 | 0.95 | 794 |  | CC1(C)[C@H]2CC=C(C[N+](C)(C)Cc3ccc(-c4ccccc4Br)cc3)[C@@H]1C2
 | 251 | 0.64 | 5010 | Active | CC1(C)[C@H]2CC=C(C[N+](C)(C)Cc3ccc(-c4cc(Cl)ccc4Cl)cc3)[C@@H]1C2
inactive | 100 | 0.73 | 1580 |  | CC1(C)[C@H]2CC=C(C[N+](C)(C)Cc3ccc(-c4ccccc4Cl)cc3)[C@@H]1C2
 | 50.1 | 0.98 | 631 |  | CC1(C)[C@@H]2CC=C(C[N+](C)(C)Cc3ccc(-c4ccccc4I)cc3)[C@H]1C2
 | 631 | 0.11 |  |  | CC1(C)[C@H]2CC=C(C[N+](C)(C)Cc3ccc(-c4ccccc4)cc3)[C@@H]1C2
 | 398 | 0.31 | 631 |  | CC1(C)[C@H]2CC=C(C[N+](C)(C)Cc3ccc(-c4cccc(Cl)c4Cl)cc3)[C@@H]1C2
 | 158 | 0.2 | 1260 |  | Cc1ccccc1-c1ccc(C[N+](C)(C)CC2=CC[C@H]3C[C@@H]2C3(C)C)cc1
 | 2000 | 0.07 |  |  | CC1(C)[C@H]2CC=C(C[N+](C)(C)Cc3ccc(-c4ccccc4O)cc3)[C@@H]1C2

The next lines start with the molecule.

Compound | Activity [1] | Ki [2] [nM] | Ratio [3] | EC50 [4] [nM] | Activity [5]
CC1(C)[C@H]2CC=C(C[N+](C)(C)Cc3ccc(-c4cccc(Br)c4)cc3)[C@@H]1C2 |  | 200 | 0.08 |  | 
NCCCC[C@H](NC(=O)[C@@H]1Cc2ccccc2CN1C(=O)CCC(=O)c1ccccc1)C(=O)NCC(c1ccccc1)c1ccccc1 |  | 39.8 | 0.96 |  | 
CC1(C)[C@H]2CC=C(C[N+](C)(C)Cc3ccc(-c4c(Cl)cccc4Cl)cc3)[C@@H]1C2 |  | 398 | 0.42 | 2000 | 
CC1(C)[C@H]2CC=C(C[N+](C)(C)Cc3ccccc3)[C@@H]1C2 |  | 2510 | 0.04 |  | 
CC1(C)[C@H]2CC=C(C[N+](C)(C)Cc3ccc(-c4ccccc4Cl)c(Cl)c3)[C@@H]1C2 |  | 200 | 0.3 | 794 | 
CC1(C)[C@H]2CC=C(C[N+](C)(C)Cc3ccc4c(c3)Cc3ccccc3-4)[C@@H]1C2 |  | 398 | 0.03 |  | 
CC1(C)[C@H]2CC=C(C[N+](C)(C)Cc3ccc(Cl)cc3)[C@@H]1C2 |  |  | 0.02 |  | 
CC1(C)[C@H]2CC[C@@H](C[N+](C)(C)Cc3ccc(-c4ccccc4I)cc3)[C@@H]1C2 |  | 100 | 0.83 | 1260 | 
CC1(C)[C@H]2CC(C[N+](C)(C)Cc3ccc(-c4cccc(Cl)c4)cc3)=C[C@@H]1C2 |  | 501 | 0.07 |  | 
CC1(C)[C@H]2CC=C(C[N+](C)(C)Cc3ccc(-c4cccc(Cl)c4)c(Cl)c3)[C@@H]1C2 |  | 501 | 0.03 |  | 
CCOc1ccc(-n2c([C@@H](C)N(Cc3cccnc3)C(=O)Cc3ccc(F)c(C(F)(F)F)c3)nc3ncccc3c2=O)cc1 |  | 10 | 0 |  | 
Cc1cccc(C)c1-c1ccc(C[N+](C)(C)CC2=CC[C@H]3C[C@@H]2C3(C)C)cc1 |  | 1000 | 0.19 | 7940 | 
CC1(C)[C@H]2CC=C(C[N+](C)(C)Cc3ccc(-c4cccc(Cl)c4)cc3)[C@@H]1C2 |  | 251 | 0.05 |  | inactive
CC1(C)[C@H]2CC[C@@H](C[N+](C)(C)Cc3ccc(-c4cccc(Cl)c4)cc3)[C@@H]1C2 |  | 501 | 0.07 |  | 
CC1(C)[C@H]2CC(C[N+](C)(C)Cc3ccc(-c4ccccc4I)cc3)=C[C@@H]1C2 |  | 200 | 1.05 | 1580 | 
CC1(C)[C@H]2CC=C(C[N+](C)(C)Cc3ccc(-c4ccccc4)c(Cl)c3)[C@@H]1C2 |  | 631 | 0.06 |  | 
CC1(C)[C@@H]2CC=C(C[N+](C)(C)Cc3ccc(-c4cccc(Cl)c4)cc3)[C@H]1C2 |  | 316 | 0.05 |  | 
